Values joined by “and” are separate entries in the source; they are usually repeats but may differ in a detail not shown here. Equal entries are not always repeated. Ends that are not written are not given here.
Legend:
[1] = system: Jurkat cells; experiment: DNA laddering; type: cell-based, human; conditions: 0.1-25 μM, 4 h
In short: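 Jurkat cells (RPMI 1640, 5% CO₂, 37°C) were exposed to test compound for 4 h, alongside medium, vehicle and 50 μM etoposide (4 h or 24 h) controls. DNA was extracted with a kit and run on a 0.8% agarose gel to look for laddering.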

[2] = system: HOPC myeloma cells; type: cell-based, mouse; conditions: read-out: IC50 toward myeloma cells
[3] = system: Jurkat T-ALL cells; experiment: LDH-release time course, Jurkat cells; type: cell-based, human
In short: (§1)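 Jurkat cells or PBMCs (density-gradient isolated from healthy donors' venous blood) were cultured at 37°C, 5% CO₂, with test compound over a time course. Supernatants taken at each time point were assayed for LDH activity with a commercial kit. Percent cytotoxicity = (E−N)/(P−N)×100, with vehicle as negative and Triton X-100 as positive control. Values are the mean of 3 independent experiments ± SEM.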

[4] = MTT cytotoxicity assay, MDA-MB-231 cells; type: cell-based, human; conditions: % Cytotoxicity, MTT, 24 h, mean ± SEM
[5] = system: MDA-MB-231 breast cancer cells; experiment: MTT cytotoxicity assay, MDA-MB-231 cells; type: cell-based, human; conditions: read-out: IC50 in MDA-MB-231 breast cancer cells; C-terminal amide form
[6] = system: Paclitaxel-resistant MCF7-TX400 cells; experiment: Trypan blue exclusion, MCF7 and MCF7-TX400; type: cell-based, human; conditions: 24 h
In short: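 MCF7 and paclitaxel-resistant MCF7-TX400 cells were maintained in DMEM/10% FBS at 10% CO₂ for ≤30 passages. They were cultured with or without test compound for 24 h, and viability was scored by trypan blue exclusion counts. Values are the mean of 3 independent experiments ± SEM.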

[7] = system: breast cancer cells (MDA-MB-231, SKBR3, MDA-MB-468, T47D, 4T1); type: cell-based, human; mouse; conditions: read-out: IC50 toward breast cancer cells
[8] = MTT cytotoxicity assay, primary HMECs; type: cell-based, human; conditions: % Cytotoxicity, 24 h, mean ± SEM
In short: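 Primary HMECs (MEGM-maintained, ≤6 passages) were seeded at 2 × 10⁵ cells/ml 24 h before treatment. They were exposed for 24 h at 2.5% final FBS, 37°C, 10% CO₂. MTT ([…] final) was added for the last 2 h, with 1% Triton X-100 as the 100%-death control. Formazan was dissolved in DMSO and OD 490 read. Cytotoxicity = (E−N)/(P−N)×100 against vehicle and Triton controls; values are the mean of 3 independent experiments ± SEM.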

[9] = system: Jurkat T-ALL cells; experiment: Propidium iodide uptake, Jurkat; type: cell-based, human; conditions: 25 μM, 5 or 10 min
In short: (§2)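 Jurkat or MDA-MB-231 cells (5 × 10⁵) were exposed to test compound or vehicle. PI (10 μg/ml final) was added 5 min before flow cytometry, and mean channel fluorescence was recorded. For Jurkat, exposure lasted 5 or 10 min, with n=3.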

[10] = Calcein leakage from large unilamellar vesicles; conditions: 20 min; for calcein leakage (membrane disruption) from LUVs: LUVs of 100% anionic lipid POPS; for calcein leakage from LUVs as lipid composition became less negatively charged: greater proportion of zwitterionic lipid POPC
In short: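 LUVs were made from POPC/POPS films (1 mg total lipid) hydrated in 10 mM Tris, 150 mM NaCl, 1 mM EDTA, pH 7.4, with 70 mM calcein. Suspensions were freeze-thawed five times, extruded 15 times through 100 nm filters, and cleared of free dye on Sephadex G-50. Vesicles were diluted to 10 μM final lipid, given peptide at set peptide:lipid molar ratios and held ~20 min at room temperature. Ex 490/em 520 was read against 1% Triton X-100 and water controls. Samples were run at least in duplicate per preparation; values are the mean of three experiments ± SD.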

[11] = system: leukemia cells (Jurkat, THP-1); type: cell-based, human; conditions: read-out: IC50 toward leukemia cells
[12] = system: cancer cells and normal cells; experiment: Specificity factor: IC50 in cancer cells versus normal cells; type: cell-based; conditions: depending on the cancer cell line and the normal cell compared
[13] = system: Jurkat T-ALL cells; experiment: Combination with chemotherapeutic agents, MTT assay 72 h; type: cell-based, human
In short: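 Jurkat cells in RPMI 1640 (2.5% FBS final), seeded at 5 × 10⁵ cells/ml just before treatment. Increasing concentrations of a chemotherapeutic agent, with or without test peptide fixed at 4.5 μM, for 72 h at 37°C, 5% CO₂. MTT added at […] final for the last 2 h; DMSO-solubilised formazan read at 490 nm. Percent cytotoxicity scaled between vehicle and 1% Triton X-100; mean of 3 independent experiments ± SEM.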

[14] = system: MDA-MB-231 breast cancer cells; experiment: Propidium iodide uptake, MDA-MB-231; type: cell-based, human
In short: as §2

[15] = system: 4T1 mouse mammary carcinoma; experiment: 4T1 mammary carcinoma model in BALB/c mice; type: in vivo; conditions: IP, gemcitabine 60 mg/kg Q7D, Mastoparan 6 mg/kg Q2D, from day 5
[16] = Hemolysis assay; type: cell-based, human; conditions: % Hemolysis, human erythrocytes, 4 h, mean ± SEM
[17] = system: human erythrocytes; experiment: Hemolysis assay; type: cell-based; conditions: screen of 24 short cationic peptides
[18] = system: primary PBMCs; experiment: LDH-release time course, PBMCs; type: cell-based, human
In short: as §1

[19] = MTT cytotoxicity assay, normal PBMCs; type: cell-based, human; conditions: % Cytotoxicity, PBMCs, MTT, 24 h, mean ± SEM
[20] = system: PBMCs; experiment: MTT cytotoxicity assay, normal PBMCs; type: cell-based, human; conditions: read-out: IC50 to PBMC; normal cells (PBMC)
[21] = MTT cytotoxicity assay, Jurkat cells; type: cell-based, human; conditions: % Cytotoxicity, Jurkat, MTT, 24 h, mean ± SEM
[22] = system: Jurkat T leukemia cells; experiment: MTT cytotoxicity assay, Jurkat cells; type: cell-based, human; conditions: for effect of pan-caspase inhibitor BOC-D-FMK on induced cell death: BOC-D-FMK 40 μM
[23] = Mastoparan 4.5 μM (IC10) with vinblastine, Jurkat, MTT 72 h

CC[C@H](C)[C@H](N)C(=O)N[C@@H](CC(N)=O)C(=O)N[C@@H](CC(C)C)C(=O)N[C@@H](CCCCN)C(=O)N[C@@H](C)C(=O)N[C@@H](CC(C)C)C(=O)N[C@@H](C)C(=O)N[C@@H](C)C(=O)N[C@@H](CC(C)C)C(=O)N[C@@H](C)C(=O)N[C@@H](CCCCN)C(=O)N[C@@H](CCCCN)C(=O)N[C@H](C(=O)N[C@@H](CC(C)C)C(N)=O)[C@@H](C)CC [Mastoparan, INLKALAALAKKIL-NH2]
DNA laddering [1]: did not cause DNA laddering | IC50 [2]: ~11 µM | time at which cytotoxicity peaked [3]: 8 h | cytotoxicity ([4]; MDA-MB-231, 10 μM Mastoparan): 20 ± 1% | cytotoxicity ([4]; MDA-MB-231, 25 μM Mastoparan): 62 ± 2% | cytotoxicity ([4]; MDA-MB-231, 50 μM Mastoparan): 96 ± 1% | IC50 [5]: 22 µM | toxicity to MCF7-TX400 cells compared with parental MCF7 cells [6]: as toxic | IC50 [7]: 20 to 24 µM | cytotoxicity ([8]; 10 μM Mastoparan): 16 ± 1% | cytotoxicity ([8]; 25 μM Mastoparan): 37 ± 7% | cytotoxicity ([8]; 50 μM Mastoparan): 67 ± 14% | PI uptake (membrane integrity) [9]: rapid PI uptake | calcein leakage (membrane disruption) from LUVs [10]: caused membrane disruption | calcein leakage from LUVs as lipid composition became less negatively charged [10]: largely unchanged | IC50 [11]: 8 to 9.2 µM | specificity factor (selectivity index): fold-difference in the IC50 between cancer cells and normal cells [12]: 2–6 fold | IC10 concentration ([13]; Jurkat T-ALL cells): 4.5 µM | fold reduction of the EC50 of etoposide ([13]; Mastoparan 4.5 μM (IC10) with etoposide, Jurkat, MTT 72 h): approximately 2 fold | increase of vinblastine-mediated cytotoxicity [13, 23]: 10% and ~ 10% | ΔIC50 of vinblastine [13, 23]: ~ 1.2 fold | PI uptake (membrane integrity) [14]: rapid PI uptake | tumour growth (tumour volume and mass) in comparison to saline-treated mice [15]: not statistically significant | hemolysis ([16]; 10 μM Mastoparan): 1 ± 1% | hemolysis ([16]; 25 μM Mastoparan): 2 ± 1% | hemolysis ([16]; 50 μM Mastoparan): 7 ± 1% | hemolytic activity in preliminary screen [17]: devoid of hemolytic activity | time at which cytotoxicity peaked [18]: 8 h | cytotoxicity ([19]; 10 μM Mastoparan): 13 ± 5% | cytotoxicity ([19]; 25 μM Mastoparan): 29 ± 7% | cytotoxicity ([19]; 50 μM Mastoparan): 49 ± 3% | IC50 [20]: 48 µM | cytotoxicity ([21]; 10 μM Mastoparan): 64 ± 7% | cytotoxicity ([21]; 25 μM Mastoparan): 95 ± 4% | cytotoxicity ([21]; 50 μM Mastoparan): 97 ± 1% | effect of pan-caspase inhibitor BOC-D-FMK on induced cell death ([22]; Jurkat, MTT 24 h): not reversed | cytotoxic potency of amidated form compared with free carboxyl form ([22]; Jurkat, MTT 24 h): significantly more potent | fold more potent than Mastoparan-COOH ([22]; Mastoparan-NH2 versus Mastoparan-COOH): 8–11 fold | IC50 ([22]; read-out: IC50 in Jurkat T-ALL cells, C-terminal amide form): 9.1 µM

COc1cc([C@@H]2c3cc4c(cc3[C@@H](O[C@@H]3O[C@@H]5CO[C@@H](C)O[C@H]5[C@H](O)[C@H]3O)[C@H]3COC(=O)[C@H]23)OCO4)cc(OC)c1O [etoposide, reference compound]
effect of pan-caspase inhibitor BOC-D-FMK on induced cell death ([22]; Jurkat, MTT 24 h): significantly reduced

Nc1ccn([C@@H]2O[C@H](CO)[C@@H](O)C2(F)F)c(=O)n1 [gemcitabine, reference compound]
tumour growth (tumour volume and mass) in comparison to saline-treated mice [15]: not statistically significant

INLKALAALAKKIL-COOH (INLKALAALAKKIL-OH) [Mastoparan-COOH, reference compound]
calcein leakage (membrane disruption) from LUVs [10]: caused membrane disruption | calcein leakage from LUVs as lipid composition became less negatively charged [10]: significantly reduced
